Measured values as given in paper PMC4809803 (Oncogene, 2015).

Tests used:
[1] = test system: FLT3-ITD-transformed HCD-57 cells; assay: Cell cycle analysis, propidium iodide; assay type: cell-based, murine; conditions: 100 and 500 nM, 24 hours
[2] = test system: HCD-57 cells expressing FLT3-ITD; assay: XTT cell viability assay, transformed HCD-57; assay type: cell-based, murine; conditions: 48 hours
[3] = test system: FLT3 signaling in FLT3-D835Y-transformed HCD-57 cells; assay: Cell signaling western blot; assay type: cell-based, murine; conditions: 3 hours
Method in brief: (§1)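 EPO-independent retrovirally transformed HCD-57 cells were treated with the indicated inhibitor concentrations for 3 h. They were lysed in whole-cell buffer (25 mM β-glycerophosphate pH 7.3, EDTA/EGTA, 1% Triton X-100, 0.1 M NaCl, 1 mM vanadate, protease inhibitors) and cleared at 13 000×g. Equal total protein was run on SDS gels and immunoblotted for pFLT3 (pY591), pERK1/2 (pT202/pY204), pAKT (pS473), total FLT3/ERK/AKT and GAPDH.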

[4] = test system: FLT3-D835Y-transformed HCD-57 cells; assay: Apoptosis assay, annexin V and propidium iodide; assay type: cell-based, murine; conditions: 100 and 500 nM, 24 hours
parent HCD-57 cells [5] = assay: Apoptosis assay, annexin V and propidium iodide; assay type: cell-based, murine; conditions: 100 and 500 nM, 24 hours, cultured with EPO
[6] = test system: HCD-57 cells expressing FLT3-D835H; assay: XTT cell viability assay, transformed HCD-57; assay type: cell-based, murine; conditions: 48 hours
[7] = test system: HCD-57 cells expressing FLT3-D835Y; assay: XTT cell viability assay, transformed HCD-57; assay type: cell-based, murine; conditions: 48 hours
[8] = test system: FLT3-D835Y-transformed HCD-57 cells; assay: Cell cycle analysis, propidium iodide; assay type: cell-based, murine; conditions: 100 and 500 nM, 24 hours
[9] = test system: FLT3 signaling in FLT3-ITD-transformed HCD-57 cells; assay: Cell signaling western blot; assay type: cell-based, murine; conditions: 3 hours
Method in brief: as §1

[10] = test system: HCD-57 cells transformed with JAK2V617F; conditions: XTT, 48 hours
[11] = test system: FLT3-ITD-transformed HCD-57 cells; assay: Apoptosis assay, annexin V and propidium iodide; assay type: cell-based, murine; conditions: 100 and 500 nM, 24 hours
parent HCD-57 cells [12] = assay: XTT cell viability assay, parent HCD-57; assay type: cell-based, murine; conditions: 48 hours, with EPO

CNC(=O)c1cc(Oc2ccc(NC(=O)Nc3ccc(Cl)c(C(F)(F)F)c3)cc2)ccn1 [sorafenib]
cell cycle distribution (G1, S+G2) [1]: exhibited such an effect only on the FLT3-ITD cells
effect on cell growth/viability [2]: strongly inhibited
phosphorylation of FLT3, ERK and Akt [3]: much less effective
percentage of apoptotic and necrotic cells [4]: no effect
apoptosis (parent HCD-57 cells [5]): neither JI6 nor sorafenib displayed significant effects
effect on cell growth/viability [6]: far less active
effect on cell growth/viability [7]: far less active
cell cycle distribution (G1, S+G2) [8]: exhibited such an effect only on the FLT3-ITD cells
phosphorylation of FLT3, ERK and Akt [9]: strong inhibitory effect
effect on cell viability [10]: far less active
percentage of apoptotic and necrotic cells [11]: potent to induce apoptosis and necrosis
effect on cell viability (parent HCD-57 cells [12]): far less active
